The values below come from article PMC8856734 (Journal of medicinal chemistry, 2021).

Each structure is given as a SMILES string.

The test system of assay [1] is IRF4/MYC axis. Put plainly: Immunoblot of MYC and IRF4 in MM.1S cells. It is filed as cell-based. The note with it: 24 h, 2.5 μM. Put shortly: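 MM.1S cells exposed 24 h to DMSO or 2.5 μM of test compounds (CBP/EP300-selective and BRD4-selective). Lysates immunoblotted for MYC and IRF4, with β-actin as loading control.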
Background: A western blot detects proteins with antibodies after separation by electrophoresis.

The target of assay [2] is T1, BRD4 BD1 (Homo sapiens, UniProt O60885). Briefly: BRD4 AlphaScreen assay with biotinylated JQ1. The assay is classed as binding. For orientation: Alpha assays give light when donor and acceptor beads are brought close together.
For assay [3], the system named is CBP. The note with it: read-out: CBP IC50; cited from earlier work.
The target of assay [4] is T1, BRD4 BD1. Put plainly: Differential scanning fluorometry. The note with it: temperature shift. The assay is classed as binding. In general terms: Differential scanning fluorimetry follows unfolding on heating by fluorescence.
For assay [5], the target named is T2, EP300 (P300) bromodomain (Homo sapiens, UniProt Q09472).
T2 sequence (Q09472 1049-1156 limits assumed): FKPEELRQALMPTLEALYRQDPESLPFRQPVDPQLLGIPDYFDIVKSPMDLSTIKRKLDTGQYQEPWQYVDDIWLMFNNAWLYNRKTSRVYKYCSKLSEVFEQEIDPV
Briefly: Differential scanning fluorometry. The assay is classed as binding. The following applies: temperature shift.

The target in assay [6] is T3, CBP bromodomain (Homo sapiens, UniProt Q92793). Put plainly: Differential scanning fluorometry. The assay is classed as binding. The note with it: for DSF selectivity: CBP and EP300 versus BRD4 BD1, compared with CBP30.
T3 sequence (Q92793 1085-1192 limits assumed): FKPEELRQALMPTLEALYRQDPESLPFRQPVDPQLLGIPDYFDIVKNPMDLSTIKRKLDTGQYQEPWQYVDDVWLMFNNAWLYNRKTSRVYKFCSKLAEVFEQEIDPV
Assay [7] concerns the target T3, CBP bromodomain. Put plainly: CBP AlphaScreen assay with biotinylated small molecule probe compound C. It is filed as binding. The note with it: for loss in inhibitory activity against CBP: other warheads in place of 3,5-dimethylisoxazole; for loss in CBP inhibitory activity: compared to compound 23.
The subject of assay [8] is MYC expression level. Put plainly: Immunoblot of MYC in MOLM13 cells. The assay is classed as cell-based. The note with it: 2 h. Put shortly: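 MOLM13 cells seeded in 6-well plates at 1×10^6 cells/well and treated 2 h with DMSO or 3.0 μM test compound or reference CBP inhibitor. Protein extracted in RIPA plus protease inhibitor cocktail, run on Bis-Tris gels, wet-transferred to PVDF. Probed for MYC, β-actin, H3 and H3K27ac with IRDye secondaries.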

The subject of assay [9] is multiple myeloma lines. Briefly: Cell viability, multiple myeloma lines. It is filed as cell-based. The note with it: 5-day incubation. Put shortly:
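Cells seeded at 500/well in 384-well plates; serially pre-diluted test compound added by pin transfer (100 nl). Viability read by CellTiter-Glo luminescence after 5-day incubation. Data normalized to DMSO control; IC50 from nonlinear regression curve fit.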

In assay [10] the test system is 34 bromodomains. Briefly: BROMOSCAN profiling against 34 bromodomains. The assay is classed as binding. The note with it: 1 μM compound concentration.
The test system of assay [11] is MOLM13 cells. Put plainly: CellTiter-Glo cell viability, MOLM13. It is filed as cell-based. The note with it: 5 day, ATP-dependent luminescence. Summed up:
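MOLM13 cells seeded at 500/well in 384-well plates, given serially pre-diluted test compound or reference CBP inhibitor by pin transfer; 5-day incubation, then ATP-dependent luminescence (CellTiter-Glo).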

Assay [12] deals with H3K27ac level. Put plainly: Immunoblot of H3K27ac in MOLM13 cells. It is filed as cell-based. The following applies: 2 h.

The IC50 is the midpoint of a concentration-inhibition curve. For `COc1ccc(CCc2nc3cc(-c4c(C)noc4C)ccc3n2C[C@H](C)N2CCOCC2)cc1Cl` [CBP30, reference compound], the IRF4/MYC axis perturbation result in assay [1] is listed as “perturbed”. The half-inhibitory concentration (IC50) in assay [2] is 10.1 ± 0.55 µM; in assay [3], […].

In the case of `Cc1noc(C)c1-c1ccn2c(NC3CCCCC3)c(CCc3ccccc3)nc2c1` [Compound 7, N-cyclohexyl-7-(3,5-dimethylisoxazol-4-yl)-2-phenethylimidazo[1,2-a]pyridin-3-amine], the “DSF activity toward BRD4” value in [4] was “very modest activity”. Moreover, the “DSF activity against EP300” value in assay [5] is “more active”. In assay [6] (temperature shift), the “DSF activity against CBP” value is “more active”.

For `CN1Cc2cc(-c3ccn4c(NC5CCCCC5)c(CCc5ccccc5)nc4c3)ccc2NC1=O` [Compound 9], the “loss in inhibitory activity against CBP” value in [7] is reported as “greater than 10 fold”.

For the compound `Cc1[nH]nc2cc(-c3ccn4c(NC5CCCCC5)c(CCc5ccccc5)nc4c3)ccc12` [Compound 10], the “loss in inhibitory activity against CBP” value in [7] was “greater than 10 fold”. The IRF4/MYC axis perturbation entry in [1] is on record as “not with BRD4 inhibitor”.

On to `Cc1noc2cc(-c3ccn4c(NC5CCCCC5)c(CCc5ccccc5)nc4c3)ccc12` [Compound 11], for which the “loss in inhibitory activity against CBP” value in assay [7] is given as “greater than 10 fold”. Further, the IRF4/MYC axis perturbation entry in assay [1] is given as “not with BRD4 inhibitor”.

For `Cc1noc(C)c1-c1ccn2c(NC(C)(C)C)c(CCc3ccccc3)nc2c1` [Compound 13, N-(tert-butyl)-7-(3,5-dimethylisoxazol-4-yl)-2-phenethylimidazo[1,2-a]pyridin-3-amine], the “decrease in CBP inhibitory potency” value in assay [7] (compared to compound 16) was more than 5 fold.

For `COc1ccc(CCc2nc3cc(-c4c(C)noc4C)ccn3c2NC23CC4CC(CC(C4)C2)C3)cc1` [Compound 14, N-((3s,5s,7s)-adamantan-1-yl)-7-(3,5-dimethylisoxazol-4-yl)-2-(4-methoxyphenethyl)imidazo[1,2-a]pyridin-3-amine], in [7] (compared to compound 16), the “decrease in CBP inhibitory potency” value is on record as more than 5 fold.

As to `COc1ccc(CCc2nc3cc(-c4c(C)noc4C)ccn3c2NCCN2CCOCC2)cc1` [Compound 15], the “decrease in CBP inhibitory potency” value in assay [7] (compared to compound 16) is approximately 2 fold.

`COc1ccc(CCc2nc3cc(-c4c(C)noc4C)ccn3c2NC2CCCCC2)cc1` [Compound 16, N-cyclohexyl-7-(3,5-dimethylisoxazol-4-yl)-2-(4-methoxyphenethyl)imidazo[1,2-a]pyridin-3-amine]: the “increase in CBP inhibitory potency” value in [7] (compared to compound 7) is recorded as 5 fold. Further, in assay [6], the DSF selectivity entry is reported as “greater selectivity than the known inhibitor, CBP30”.

For the compound `COc1ccc(CCc2nc3cc(-c4c(C)noc4C)ccn3c2NC(C)C)cc1` [Compound 17, 7-(3,5-dimethylisoxazol-4-yl)-N-isopropyl-2-(4-methoxyphenethyl)imidazo[1,2-a]pyridin-3-amine], the “decrease in CBP inhibitory potency” value in assay [7] (compared to compound 16) is approximately 3 fold.

Regarding `COc1ccc(CCc2nc3cc(-c4c(C)noc4C)ccn3c2NC(C)(C)C)cc1` [Compound 18], the “decrease in CBP inhibitory potency” value in assay [7] (compared to compound 16) is recorded as more than 5 fold.

For `CCCOc1ccc(CCc2nc3cc(-c4c(C)noc4C)ccn3c2NC2CCCCC2)cc1` [Compound 20], the “decrease in CBP inhibitory potency” value in [7] (compared to compound 16) is ~ 4 fold.

For `COc1ccc(CCc2nc3cc(-c4c(C)noc4C)ccn3c2NCc2ccccc2)cc1` [Compound 21], the “decrease in CBP inhibitory potency” value in assay [7] (compared to compound 16) worked out at 10 fold.

With `COc1ccc(CCc2nc3cc(-c4c(C)noc4C)ccn3c2NCc2ccc(Cl)cc2)cc1` [Compound 22], the “decrease in CBP inhibitory potency” value in assay [7] (compared to compound 16) was 10 fold.

Take `COc1ccc(CCc2nc3cc(-c4c(C)noc4C)ccn3c2NC2CCCCC2)cc1Cl` [Compound 23, 2-(3-chloro-4-methoxyphenethyl)-N-cyclohexyl-7-(3,5-dimethylisoxazol-4-yl)imidazo[1,2-a]pyridin-3-amine]: the MYC level result in assay [8] is “caused MYC depletion”. For the same compound, the “more potent against CBP” value in assay [7] (compared to compound 16) amounted to 2 fold. For the same compound, the “MM cell growth inhibition” value in assay [9] is given as “IC50 values similar to CBP30”. Moreover, in assay [10], the “BROMOSCAN binding and selectivity” value is “better binding and selectivity compared to compound 7 and 16”. For the same compound, the IRF4/MYC axis perturbation result in assay [1] was “perturbed”. For the same compound, the DSF selectivity entry in [6] is “greater selectivity than the known inhibitor, CBP30”. The “MOLM13 cell growth inhibition” value in assay [11] is “IC50 values similar to CBP30”. In addition, the H3K27ac level result in assay [12] was “reduced the H3K27ac level similar to CBP30”.

Regarding `COc1ccc(CCc2nc3cc(-c4c(C)noc4C)ccn3c2NC2CCCCC2)cc1OC` [Compound 32], in assay [7], the “loss in CBP inhibitory activity” value is ~ 10 fold.

Consider `COc1ccc(CCc2nc3cc(-c4c(C)noc4C)ccn3c2NC(C)C)cc1OC` [Compound 33, 2-(3,4-dimethoxyphenethyl)-7-(3,5-dimethylisoxazol-4-yl)-N-isopropylimidazo[1,2-a]pyridin-3-amine], for which the “loss in CBP inhibitory activity” value in assay [7] came out at 49 fold. Moreover, the “loss in BRD4 inhibitory activity” value in assay [2] (compared to compound 23) is listed as 4 fold.
